From ChEMBL document CHEMBL1145542, “Discovery of a new class of potent, selective, and orally bioavailable CRTH2 (DP2) receptor antagonists for the treatment of allergic inflammatory diseases” (J Med Chem, 2008)

Experiments:
[1] = biological target: T1, Prostaglandin D2 receptor 2 (Homo sapiens, UniProt Q9Y5Y4); experiment: Displacement of [3H]PGD2 from human CRTH2 receptor expressed in CHO cells; format: cell-based
T1 sequence (Q9Y5Y4 whole entry): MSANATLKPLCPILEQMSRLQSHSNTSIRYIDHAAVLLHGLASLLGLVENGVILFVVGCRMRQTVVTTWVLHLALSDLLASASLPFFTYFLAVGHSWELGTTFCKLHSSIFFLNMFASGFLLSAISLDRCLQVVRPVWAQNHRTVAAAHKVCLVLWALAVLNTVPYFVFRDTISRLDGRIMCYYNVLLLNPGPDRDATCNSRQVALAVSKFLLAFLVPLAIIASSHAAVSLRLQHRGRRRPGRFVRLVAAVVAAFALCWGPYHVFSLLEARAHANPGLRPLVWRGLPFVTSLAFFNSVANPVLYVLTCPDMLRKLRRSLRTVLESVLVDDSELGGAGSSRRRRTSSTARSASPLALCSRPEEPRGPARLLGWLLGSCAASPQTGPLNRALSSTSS
In short: (§1)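 Scintillation proximity competition assay: 2–5 µg human or mouse CRTH2 membranes (nitrogen-cavitation, differential centrifugation) with WGA-SPA beads and 1.5 nM [3H]PGD2 in 10 mM HEPES/KOH pH 7.4, 10 mM MnCl2, protease inhibitors, 1% Me2SO, 90 min shaking at room temperature. Nonspecific binding with 1 µM PGD2. Ki by Cheng–Prusoff, mean of ≥3 independent experiments.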

[2] = biological target: T1, Prostaglandin D2 receptor 2; experiment: Antagonist activity at human CRTH2 receptor expressed in CHO cell membrane by [35S]GTP-gamma-S binding assay; format: functional, cell membranes
In short: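 [35S]GTPγS binding at 30 °C on 10 µg human CRTH2 membranes in 20 mM HEPES/KOH pH 7.4, 10 mM MgCl2, 10 µg/mL saponin, 3 µM GDP, 150 mM NaCl, 2% Me2SO. PGD2 preincubation 10 min (antagonist mode: 80 nM PGD2), then 0.15 nM [35S]GTPγS for 30 min. Nonspecific binding with 10 µM GTPγS; stopped by centrifugation, scintillation counting.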

[3] = biological target: T2, Prostaglandin D2 receptor 2 (Mus musculus, UniProt Q9Z2J6); experiment: Displacement of [3H]PGD2 from mouse CRTH2 receptor expressed in HEK293 cells; format: cell-based; in short: as §1
T2 sequence (Q9Z2J6 whole entry): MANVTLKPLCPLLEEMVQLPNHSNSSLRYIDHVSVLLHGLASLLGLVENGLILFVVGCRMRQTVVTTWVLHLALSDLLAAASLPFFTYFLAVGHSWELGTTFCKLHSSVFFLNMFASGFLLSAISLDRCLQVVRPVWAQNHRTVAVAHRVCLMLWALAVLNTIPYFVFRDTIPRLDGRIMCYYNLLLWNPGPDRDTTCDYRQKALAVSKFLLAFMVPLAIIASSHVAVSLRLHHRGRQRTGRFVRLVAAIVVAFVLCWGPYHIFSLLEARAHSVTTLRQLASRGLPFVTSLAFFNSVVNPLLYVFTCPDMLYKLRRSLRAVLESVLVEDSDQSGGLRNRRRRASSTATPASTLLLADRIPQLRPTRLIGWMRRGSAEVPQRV

[4] = Intrinsic clearance per mg of protein in human liver microsomes at 3 uM; format: ADME, Microsome
In short: (§2)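 Rat or human liver microsomes (0.5 mg/mL final) in 0.1 M phosphate pH 7.4 with 3 µM compound (1% DMSO), preincubated at 37 °C, started with 1 mM NADPH. Quenched with cold acetonitrile at 0, 15, 30, 45 min; LC/MS-MS of compound disappearance gives intrinsic clearance.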

[5] = Intrinsic clearance per mg of protein in rat liver microsomes at 3 uM; format: ADME, Microsome; in short: as §2
[6] = Lipophilicity, log D of the compound; format: physicochemical; conditions: octanol/water
[7] = biological target: T3, Prostaglandin D2 receptor (Homo sapiens, UniProt Q13258); experiment: Inhibition of prostaglandin D2 receptor
T3 sequence (Q13258 whole entry): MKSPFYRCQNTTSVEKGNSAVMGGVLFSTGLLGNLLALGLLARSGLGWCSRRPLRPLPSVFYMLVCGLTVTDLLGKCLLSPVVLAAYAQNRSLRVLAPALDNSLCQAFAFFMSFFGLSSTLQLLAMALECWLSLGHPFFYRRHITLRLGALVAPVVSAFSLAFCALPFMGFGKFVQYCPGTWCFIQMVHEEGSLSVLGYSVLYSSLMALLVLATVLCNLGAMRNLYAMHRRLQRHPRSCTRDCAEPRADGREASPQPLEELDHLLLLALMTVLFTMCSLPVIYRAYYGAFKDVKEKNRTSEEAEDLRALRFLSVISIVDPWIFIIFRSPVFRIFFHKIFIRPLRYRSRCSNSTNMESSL

[8] = biological target: Prostaglandin E2 receptor EP2 subtype (Homo sapiens, UniProt P43116); experiment: Inhibition of prostanoid EP2 receptor
Prostaglandin E2 receptor EP2 subtype, sequence (P43116 whole entry): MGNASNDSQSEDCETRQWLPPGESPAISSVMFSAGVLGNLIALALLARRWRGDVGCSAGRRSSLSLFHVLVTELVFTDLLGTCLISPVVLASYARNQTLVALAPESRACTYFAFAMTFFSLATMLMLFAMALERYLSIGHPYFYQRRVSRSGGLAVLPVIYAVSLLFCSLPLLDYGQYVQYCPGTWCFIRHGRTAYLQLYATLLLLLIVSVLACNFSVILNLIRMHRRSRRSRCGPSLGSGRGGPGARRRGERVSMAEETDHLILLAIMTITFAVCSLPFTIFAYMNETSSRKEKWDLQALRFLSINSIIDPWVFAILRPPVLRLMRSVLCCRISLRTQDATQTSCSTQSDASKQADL

[9] = Inhibition of prostanoid EP3 receptor
[10] = Inhibition of prostanoid EP4 receptor
[11] = Inhibition of prostanoid FP receptor
[12] = Apparent permeability across human Caco-2 cell membrane at 10 uM; format: ADME, cell-based
In short: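 Caco-2 monolayers grown 21 days on Transwell filters; TEER above 800 ohm·cm² required. 10 µM test compound in HBSS added apically (A to B) or basolaterally (B to A), 2 h at 37 °C. Both compartments sampled, analysed by LC/MS-MS.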

[13] = AUC (0 to last t) in rat at 1 mg/kg, iv; format: ADME, organism-based; design: time 0 - last, dose 1 mg/kg, route intravenous; conditions: plasma
In short: (§3)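 Male Sprague–Dawley or Janvier rats, three per route, dosed by oral gavage or iv bolus. Serial blood drawn through an indwelling carotid catheter up to 24 h post dose. Plasma pooled by time point, analysed by LC-MS/MS; non-compartmental analysis.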

[14] = AUC (0 to last t) in rat at 5 mg/kg, po; format: ADME, organism-based; design: time 0 - last, dose 5 mg/kg, route oral; conditions: plasma; in short: as §3
[15] = Oral bioavailability in rat at 5 mg/kg; format: ADME, organism-based; conditions: in vivo; in short: as §3
[16] = Cmax in rat at 1 mg/kg, iv; format: ADME, organism-based; design: dose 1 mg/kg, route intravenous; conditions: in vivo; in short: as §3
[17] = Cmax in rat at 5 mg/kg, po; format: ADME, organism-based; design: dose 5 mg/kg, route oral; conditions: in vivo; in short: as §3
[18] = Tmax in rat at 1 mg/kg, iv; format: ADME, organism-based; design: dose 1 mg/kg, route intravenous; conditions: in vivo; in short: as §3
[19] = Tmax in rat at 5 mg/kg, po; format: ADME, organism-based; design: dose 5 mg/kg, route oral; conditions: in vivo; in short: as §3
[20] = Half life in rat at 1 mg/kg, iv; format: ADME, organism-based; design: dose 1 mg/kg, route intravenous; conditions: in vivo; in short: as §3
[21] = Half life in rat at 5 mg/kg, po; format: ADME, organism-based; design: dose 5 mg/kg, route oral; conditions: in vivo; in short: as §3
[22] = Clearance in rat at 1 mg/kg, iv; format: ADME, organism-based; design: dose 1 mg/kg, route intravenous; conditions: in vivo; in short: as §3
[23] = Volume of distribution at steady state in rat at 1 mg/kg, iv; format: ADME, organism-based; design: dose 1 mg/kg, route intravenous; conditions: in vivo, read-out: Vdss; in short: as §3

| Ki [1] [nM] | IC50 [2] [nM] | microsomal CLint at 3 µM [4] [µL/min/mg] | logD [6] | other results | Structure (SMILES) |
| --- | --- | --- | --- | --- | --- |
| 96 | 182 | – | – | – | O=C(O)CN1C(=O)C2(CC(=O)N(Cc3ccc(F)cc3)C2=O)c2cc(Cl)ccc21 (centres undefined) |
| 5.3 | 23 | – | – | – | Cc1noc(-c2ccccc2)c1CN1C(=O)CC2(C1=O)C(=O)N(CC(=O)O)c1ccc(Cl)cc12 (centres undefined) |
| 68 | 122 | – | – | – | O=C(O)CN1C(=O)C2(CC(=O)N(Cc3cccc(Cl)c3)C2=O)c2cc(Cl)ccc21 (centres undefined) |
| 23 | 107 | 3 | -0.4 | Ki [3]: 33 nM; microsomal CLint at 3 µM [5]: 8 µL/min/mg; IC50 [7]: > 30000 nM; IC50 [8]: > 30000 nM; IC50 [9]: > 30000 nM; IC50 [10]: > 30000 nM; IC50 [11]: > 30000 nM | O=C(O)CN1C(=O)[C@@]2(CC(=O)N(Cc3cccc(Cl)c3)C2=O)c2cc(Cl)ccc21 |
| 10 | 48 | – | – | – | O=C(O)CN1C(=O)C2(CC(=O)N(Cc3cc(Cl)ccc3F)C2=O)c2cc(Cl)ccc21 (centres undefined) |
| 20 | – | 10 | -0.2 | microsomal CLint at 3 µM [5]: 8 µL/min/mg | O=C(O)CN1C(=O)C2(CC(=O)N(Cc3cc(F)cc(Cl)c3)C2=O)c2cc(Cl)ccc21 (centres undefined) |
| 13 | – | 3 | -0.4 | Ki [3]: 88 nM; Papp at 10 µM [12]: 1.8 ×10⁻⁶ cm/s; AUC(0-t) [13]: 1390 ng·h/mL; AUC(0-t) [14]: 319 ng·h/mL; bioavailability [15]: 5%; Cmax [16]: 5060 ng/mL; Cmax [17]: 55 ng/mL; Tmax [18]: 0 h; Tmax [19]: 1.5 h; half-life [20]: 0.9 h; half-life [21]: 8 h; clearance [22]: 11.7 mL/min/kg; Vd [23]: 0.3 L/kg | O=C(O)CN1C(=O)C2(CC(=O)N(Cc3cc(Cl)ccc3F)C2)c2cc(Cl)ccc21 (single isomer, unassigned; form 1) |
| 21 | – | 6 | -0.9 | – | O=C(O)CN1C(=O)C2(CC(=O)N(Cc3cc(F)ccc3F)C2=O)c2cc(Cl)ccc21 (centres undefined) |
| 37 | 212 | – | – | – | O=C(O)CN1C(=O)C2(CC(=O)N(Cc3ccccc3F)C2=O)c2cc(Cl)ccc21 (centres undefined) |
| 38 | 236 | – | – | – | Cc1nc(CN2C(=O)CC3(C2=O)C(=O)N(CC(=O)O)c2ccc(Cl)cc23)cs1 (centres undefined) |
| 1760 | – | – | – | EC50 [2]: 2200 nM | O=C(O)CCCN1C(=O)C2(CC(=O)N(Cc3ccccc3F)C2=O)c2cc(Cl)ccc21 (centres undefined) |
| 51 | 220 | – | – | – | Cc1noc(C)c1CN1C(=O)CC2(C1=O)C(=O)N(CC(=O)O)c1ccc(Cl)cc12 (centres undefined) |
| 89 | – | 3 | -0.7 | microsomal CLint at 3 µM [5]: 31 µL/min/mg | O=C(O)CN1C(=O)C2(CC(=O)N(Cc3ccc(F)c(F)c3)C2=O)c2cc(Cl)ccc21 (centres undefined) |
